Our source for the IC50 and IC90 values is ChEMBL document CHEMBL1133751, “Design, synthesis, and biological evaluation of tricyclic nucleosides (dimensional probes) as analogues of certain antiviral polyhalogenated benzimidazole ribonucleosides” (J Med Chem, 2000).

A short description of assay [1]: Compound was tested for the inhibition of KB cell growth in quadruplicate wells. The assay is classed as functional, cell-based. The conditions noted are these: Homo sapiens. In short, it runs like this: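 KB cells grown through two population doublings with compound in quadruplicate wells. Growth quantified by crystal violet staining and spectrophotometric reading of eluted dye. IC50 from linear regression of percent inhibition against log concentration.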

Assay [2] deals with HFF. The assay is described as follows: Visual cytotoxicity against stationary human foreskin fibroblasts (HFF) cells at the time of HCMV plaque enumeration. The assay is classed as functional, cell-based. In short, it runs like this: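 Stationary HFF monolayers in the uninfected wells of the HCMV plaque assay inspected microscopically for cytotoxicity. Compounds in growth medium at 4–8 concentrations. IC50 from linear regression of percent inhibition against log concentration.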

For assay [3], the system named is Human alphaherpesvirus 1. Briefly: Antiviral activity against HSV-1 (herpes simplex virus), determined by ELISA in quadruplicate wells using BSC-1 cells. The conditions noted are these: Human alphaherpesvirus 1, BSC-1. The assay is classed as functional, organism-based. In short, it runs like this:
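KOS strain HSV-1 at 100 PFU/well added with selected drug concentrations in quadruplicate to 96-well dishes seeded with 10 000 BSC-1 cells/well and incubated overnight. Virus detected by ELISA. IC50 from linear regression of percent inhibition vs log concentration. Average of 2–3 separate experiments.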

Assay [4] deals with HFF. The assay is described as follows: Antiviral activity against towne strain HCMV was determined by plaque reduction assay in duplicate wells using HFF cells. The assay is classed as functional, cell-based. The conditions noted are these: Homo sapiens. In short, it runs like this:
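HFF monolayers in 24-well dishes infected with about 100 PFU Towne HCMV (plaque-purified isolate P0) per cm2. Compounds in growth medium added to duplicate wells at 4–8 concentrations. Plaques scored. IC50 from linear regression of percent inhibition against log drug concentration.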
In general terms: In a plaque reduction assay, fewer plaques than in the control indicate reduced infectivity or spread.

The test system of assay [5] is HFF. Briefly: Antiviral activity against towne strain HCMV was determined by yield reduction assay in duplicate wells using HFF cells. Particulars: Homo sapiens. It counts as functional. In short, it runs like this: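 HFF cells plated in 96-well dishes and incubated overnight. Inoculated with Towne HCMV at MOI 0.5–1 PFU/cell, then drug added, in duplicate wells. Progeny virus yield measured. IC90 from the linear portion of log–log regression of yield versus drug concentration.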

Regarding `CC(C)Nc1nc2nc3cc(Cl)c(Cl)cc3nc2n1C1O[C@H](CO)[C@@H](O)[C@H]1O` (stereo partly specified), the IC50 – broadly, the point on the concentration scale where inhibition reaches its midpoint – in assay [1] turned out to be 70 µM; in assay [2], 100 µM; in assay [3] it was 100 µM; in assay [4], 32 µM.
With `OC[C@H]1OC(n2c(NC3CC3)nc3nc4cc(Cl)c(Cl)cc4nc32)[C@H](O)[C@@H]1O` (stereo partly specified), the 50% inhibitory concentration (IC50) in assay [1] was 90 µM; in assay [2], over 100 µM; in assay [3] it was over 100 µM; in assay [4] it was 32 µM.
With `OC[C@H]1OC(n2c(Cl)nc3nc4cc(Cl)c(Cl)cc4cc32)[C@H](O)[C@@H]1O` (stereo partly specified), the IC50 was found to be 11 µM in assay [1], 21 µM in assay [2], 70 µM in assay [3] and 2 µM in assay [4]. Further, it took 45 µM to reach the 90% level in assay [5] (IC90).
As to `OC[C@H]1OC(n2c(NC3CC3)nc3cc4cc(Cl)c(Cl)cc4cc32)[C@H](O)[C@@H]1O` (stereo partly specified), the 50% inhibitory concentration (IC50) turned out to be 55 µM in assay [1], 32 µM in assay [2], 80 µM in assay [3] and 32 µM in assay [4].
Take `OC[C@H]1OC(n2cnc3nc4cc(Cl)c(Cl)cc4nc32)[C@H](O)[C@@H]1O` (stereo partly specified): the IC50 is over 100 µM in assay [1], 45 µM in assay [2], over 100 µM in assay [3] and 32 µM in assay [4].
In the case of `OC[C@H]1OC(n2cnc3nc4cc(Cl)c(Cl)cc4cc32)[C@H](O)[C@@H]1O` (stereo partly specified), the half-inhibitory concentration (IC50) in assay [1] was 85 µM; in assay [2] it was over 100 µM; in assay [3], over 100 µM; in assay [4], over 100 µM. Further, the concentration for an effect of 90% (IC90) (as a rule, the concentration needed for an effect of 90%) in assay [5] is 85 µM.
On to `OC[C@H]1OC(n2c(NC3CC3)nc3nc4cc(Cl)c(Cl)cc4cc32)[C@H](O)[C@@H]1O` (stereo partly specified), for which the IC50 in assay [1], in assay [2], in assay [3] and in assay [4] was over 100 µM throughout.
Take `OC[C@H]1OC(n2c(SCc3ccccc3)nc3nc4cc(Cl)c(Cl)cc4nc32)[C@H](O)[C@@H]1O` (stereo partly specified): the IC50 in assay [1] came to 20 µM; in assay [2], 20 µM; in assay [3], 30 µM; in assay [4] it was 4.2 µM.
Take `OC[C@H]1OC(n2c(NC3CC3)nc3cc4cc(Cl)c(Cl)cc4nc32)[C@H](O)[C@@H]1O` (stereo partly specified): the IC50 in assay [1] is 100 µM; in assay [2] it was over 100 µM; in assay [3], over 100 µM; in assay [4] it was over 100 µM.
With `CC(C)Nc1nc2cc3cc(Cl)c(Cl)cc3cc2n1C1O[C@H](CO)[C@@H](O)[C@H]1O` (stereo partly specified), the half-maximal inhibitory concentration (IC50) amounted to 146 µM in assay [1], 32 µM in assay [2], 80 µM in assay [3] and 32 µM in assay [4].
Regarding `OC[C@H]1O[C@@H](n2c(Cl)nc3cc(Cl)c(Cl)cc32)[C@H](O)[C@@H]1O`, the 50% inhibitory concentration (IC50) in assay [1] turned out to be 210 µM; in assay [4] it was 2.9 µM. The 90% effect level in assay [5] (IC90) was put at 1.4 µM.
For `OC[C@H]1O[C@@H](n2cnc3cc(Cl)c(Cl)cc32)[C@H](O)[C@@H]1O` [DICHLORORIBOBENZIMIDAZOLE], the half-maximal inhibitory concentration (IC50) was 36 µM in assay [1], 30 µM in assay [3] and 42 µM in assay [4]. In assay [5], this compound came in with an IC90 of 19 µM.
Turning to `CC(C)Nc1nc2cc3cc(Cl)c(Cl)cc3nc2n1C1O[C@H](CO)[C@@H](O)[C@H]1O` (stereo partly specified), the IC50 in assay [1] is 90 µM; in assay [2], 32 µM; in assay [3] it was over 100 µM; in assay [4] it was 32 µM.
On to `OC[C@H]1OC(n2c(SCc3ccccc3)nc3nc4cc(Cl)c(Cl)cc4cc32)[C@H](O)[C@@H]1O` (stereo partly specified), for which the 50% inhibitory concentration (IC50) in assay [1] is 40 µM; in assay [2] it was 20 µM; in assay [3], over 100 µM; in assay [4] it was 4.2 µM.
The matching figures for `OC[C@H]1OC(n2c(SCc3ccccc3)nc3cc4cc(Cl)c(Cl)cc4nc32)[C@H](O)[C@@H]1O` (stereo partly specified): over 100 µM, over 10 µM, over 100 µM and over 10 µM.
In the case of `OC[C@H]1OC(n2c(Cl)nc3cc4cc(Cl)c(Cl)cc4nc32)[C@H](O)[C@@H]1O` (stereo partly specified), the IC50 amounted to 8 µM in assay [1], 18 µM in assay [2], 90 µM in assay [3] and 18 µM in assay [4]. For the same compound, the concentration for an effect of 90% (IC90) in assay [5] was 9.2 µM.
`OC[C@H]1OC(n2cnc3cc4cc(Cl)c(Cl)cc4nc32)[C@H](O)[C@@H]1O` (stereo partly specified): the IC50 in assay [1] is over 100 µM; in assay [2] it was over 10 µM; in assay [3], over 100 µM; in assay [4] it was over 10 µM.
As for `Nc1nc2c(ncn2COC(CO)CO)c(=O)[nH]1` [GANCICLOVIR], the 50% inhibitory concentration (IC50) in assay [1] and in assay [2] was over 100 µM throughout. Also, it took 1.6 µM to reach the 90% level in assay [5] (IC90).
`OC[C@H]1OC(n2c(Cl)nc3cc4cc(Cl)c(Cl)cc4cc32)[C@H](O)[C@@H]1O` (stereo partly specified): the half-inhibitory concentration (IC50) in assay [1] came out at 19 µM; in assay [2] it was 3.2 µM; in assay [3], 26 µM; in assay [4] it was 2 µM. In addition, in assay [5], it took 2.3 µM to reach the 90% level (IC90).
For `OC[C@H]1OC(n2cnc3cc4cc(Cl)c(Cl)cc4cc32)[C@H](O)[C@@H]1O` (stereo partly specified), the IC50 in assay [1], in assay [2], in assay [3] and in assay [4] was over 100 µM each time. In assay [5], this compound gave an IC90 of 17 µM.
As for `CC(C)Nc1nc2nc3cc(Cl)c(Cl)cc3cc2n1C1O[C@H](CO)[C@@H](O)[C@H]1O` (stereo partly specified), the concentration for half-maximal inhibition (IC50) in assay [1] was 90 µM; in assay [2], 100 µM; in assay [3], over 100 µM; in assay [4], 32 µM.
The matching figures for `OC[C@H]1OC(n2c(SCc3ccccc3)nc3cc4cc(Cl)c(Cl)cc4cc32)[C@H](O)[C@@H]1O` (stereo partly specified): over 100 µM, over 100 µM, over 100 µM and over 100 µM.
